According to PubChem BioAssay:
The source made the active and inactive calls.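 How the source made its calls, unless noted: active means NADPH fluorescence slope more negative than the mean of all samples by about 3 SD, 99.7% confidence; inactive means the rest.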

How the values were obtained:
[1] = inhibitors of TNFa-induced NFkB p65 translocation, primary screen, imaging, HUVEC, MLSMR starter and 10KST1 sets (AID 438;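 active means inhibition above 20% together with a positive visual image hit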;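 further: compound added about 3h40 before a 20 min TNFalpha stimulation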;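 on inhibition: signal is the nuclear over cytoplasmic p65 intensity ratio per well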); conditions: HUVEC TNFa-induced p65 nuclear translocation; cell count: measured here: nuclei count (cytotoxicity indicator), at 2.08 µM; inhibition: at 2 µM, stronger effect = higher value, 0% TNFa-plus-vehicle, 100% no-TNFa wells
[2] = reduction of polyQ htt aggregates in cells – imaging, exon1htt(103Q)mCFP cells, high-content imaging, primary screen (AID 483;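 active means visual image review flags a hit and inhibition of aggregation exceeds 20%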;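 further: compound exposure lasted 3 days before fixation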;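 on nuclei count: percent of the per-plate median nuclei count of sample wells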); conditions: exon1htt(103Q)mCFP cell line, aggregate imaging, at 2 µM; inhibition of aggregation: stronger effect = higher value; nuclei count: measured here: cell count, toxicity
[3] = endothelial E-selectin expression blockers – imaging, HUVEC, immunofluorescence, MLSMR starter and 10KST1 sets, primary screen (AID 487;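 active means visually confirmed hit in the image check and inhibition above 20%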;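 on inhibition: signal is fraction of cell area covered by stained E-selectin grains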;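 on nuclei count: 100% = median nuclei count of all wells on the same plate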); conditions: HUVEC TNFalpha-induced E-selectin immunofluorescence imaging, at 2 µM; inhibition: stronger effect = higher value; nuclei count: measured here: cell number, toxicity
[4] = target: Voltage-gated potassium channel subunit beta-2 (Rattus norvegicus) (UniProt P62483); experiment: inhibitors of rat Kvbeta2 reductase activity – biochemical, NADPH fluorescence, primary screen (AID 622;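 active means fluorescence slope higher than the sample average by over 3 SD, cut at about -0.22 in these data, passing the limit was not always enough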;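 further: slope of raw intensity against log time taken from 70 to 1610 s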); conditions: recombinant KvBeta, 4-cyanobenzaldehyde reduction, at 10 µM, stronger effect = higher value
[5] = target: Voltage-gated potassium channel subunit beta-2 (Rattus norvegicus) (UniProt P62483); experiment: enhancers of rat Kvbeta2 NADPH turnover – biochemical, NADPH fluorescence, primary screen (AID 623); conditions: Recombinant KvBeta, NADPH fluorescence decrease slope, 10 min; at 10 µM; stronger effect = lower value;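 further: fluorescence intensity change per second fitted from 20 to 320 s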
[6] = target: Muscarinic acetylcholine receptor M4 (Homo sapiens) (UniProt P08173); experiment: M4-linked GIRK flux change, two-sided – cell-based, HEK293 M4/GIRK, thallium flux, BTC-AM, M4 allosteric agonist project, primary screen (AID 625;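 active means fluorescence slope after compound addition differing from the mean of all tested samples at 99.7% confidence, mostly higher but some lower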;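 further: thallium influx through GIRK channels coupled to M4 in HEK293 cells with BTC-AM dye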); conditions: at 10 µM, actives lie on both sides
Method in brief: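 Material: M4/GIRK1/GIRK2 stable HEK293 cell line. Medium: pH 7.3 thallium assay buffer. Dosing: single compound concentration, 10 µM final. Schedule: 1 h dye loading, 2 min kinetic read. Measured by: kinetic fluorescence with BTC-AM dye. Read-out: post-addition slope, 15–24 s, of baseline-normalized fluorescence. Benchmarks: carbachol and DMSO controls.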

[7] = blockers of RIG-like receptor reporter activation – cell-based, Sendai virus stimulus, luciferase, 10K MLSCN set, TLR/RLR signaling modifier project, primary screen (AID 602276;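 active means inhibition at or above 50% at 10 µM; inactive means inhibition below 50%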;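 further: firefly luciferase from ISG56 promoter only with Renilla not read in this screen; 0% = Sendai virus plus DMSO and 100% = medium plus DMSO without virus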); conditions: HEK293 RL24 IRF3 luciferase reporter, at 10 µM, stronger effect = higher value
[8] = TLR3 IRF3 reporter activation blockers – cell-based, poly I:C stimulus, luciferase, 10K MLSCN set, primary screen (AID 602277;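 active means inhibition of the reporter signal at or above 50%; inactive means inhibition below 50%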); conditions: HEK293-TLR3 RL24 IRF3 luciferase reporter, at 10 µM, stronger effect = higher value

Sequence of Muscarinic acetylcholine receptor M4 (Homo sapiens) (P08173 whole entry, looked up): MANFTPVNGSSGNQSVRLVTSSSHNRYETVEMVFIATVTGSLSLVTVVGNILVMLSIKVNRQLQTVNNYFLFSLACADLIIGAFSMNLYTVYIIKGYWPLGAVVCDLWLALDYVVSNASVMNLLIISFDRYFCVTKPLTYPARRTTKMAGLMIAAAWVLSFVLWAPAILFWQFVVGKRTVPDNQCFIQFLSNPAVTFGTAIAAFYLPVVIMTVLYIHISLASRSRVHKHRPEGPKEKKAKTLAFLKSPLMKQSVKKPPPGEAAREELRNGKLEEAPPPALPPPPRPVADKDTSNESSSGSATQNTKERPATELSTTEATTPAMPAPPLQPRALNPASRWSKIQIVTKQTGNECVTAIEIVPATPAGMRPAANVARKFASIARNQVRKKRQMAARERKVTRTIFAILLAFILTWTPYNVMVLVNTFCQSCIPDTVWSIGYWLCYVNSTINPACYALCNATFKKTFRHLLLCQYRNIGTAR
Sequence of Voltage-gated potassium channel subunit beta-2 (Rattus norvegicus) (P62483 whole entry, looked up): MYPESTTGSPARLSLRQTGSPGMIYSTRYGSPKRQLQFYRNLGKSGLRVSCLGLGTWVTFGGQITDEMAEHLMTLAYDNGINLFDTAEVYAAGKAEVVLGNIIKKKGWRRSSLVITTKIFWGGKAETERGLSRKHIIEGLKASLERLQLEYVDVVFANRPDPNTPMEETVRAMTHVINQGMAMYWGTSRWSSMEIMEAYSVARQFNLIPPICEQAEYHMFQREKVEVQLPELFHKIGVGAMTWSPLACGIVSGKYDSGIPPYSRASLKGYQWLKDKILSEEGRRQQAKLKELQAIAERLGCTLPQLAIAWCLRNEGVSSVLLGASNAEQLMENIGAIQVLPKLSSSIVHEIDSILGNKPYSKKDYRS

SMILES	cell count [1]	inhibition [1]	inhibition of aggregation [2]	nuclei count [2] [%]	inhibition [3]	nuclei count [3] [%]	fluorescence slope [4]	NADPH fluorescence slope [5]	fluorescence slope [6]	inhibition [7]	inhibition [8]
COc1ccc(C2NC(c3ccc(OC)c(OC)c3OC)C(C)C(=O)C2C)c(OC)c1OC (centres undefined)	663	-16.3% (inactive)	2.6% (inactive)	141	-142% (inactive)	104	-0.474 (inactive)	-2.1e-05 (inactive)	0.00551 (inactive)	14.8% (inactive)	25.4% (inactive)
CCNC(=O)N1c2ccc(OCC)cc2C(C)=CC1(C)C	599	2.5% (inactive)	37.2% (inactive)	94.1	-34% (inactive)	102	-0.588 (inactive)	-3e-05 (inactive)	0.00404 (inactive)	-6.26% (inactive)	4.09% (inactive)
COCCN1C(=O)C(=O)/C(=C(/O)c2cccc(OC)c2)C1c1ccncc1 (centres undefined)	272	22.2% (inactive)	17.9% (inactive)	95.1	54.5% (inactive)	92.1	-0.578 (inactive)	-8.8e-06 (inactive)	0.00539 (inactive)	13.1% (inactive)	15.1% (inactive)
C=CCOc1ccc(C2C(C(=O)c3ccco3)=C(O)C(=O)N2Cc2cccnc2)cc1 (centres undefined)	341	-7.7% (inactive)	-11.2% (inactive)	107	-61.9% (inactive)	103	-0.543 (inactive)	-0.000128 (inactive)	0.00458 (inactive)	17.4% (inactive)	14.5% (inactive)
O=C(CCN1CCN(c2ccc(F)cc2)CC1)Nc1ccccc1F	315	-2.1% (inactive)	34.9% (active)	84.8	19.6% (inactive)	87.8	-0.446 (inactive)	0.000136 (inactive)	0.00622 (inactive)	16.9% (inactive)	24.9% (inactive)
CCOC(=O)N1CCC(NC(=O)C2CCCN2C(=O)OCc2ccccc2)CC1 (centres undefined)	861	-0.5% (inactive)	-11.6% (inactive)	120	-19.6% (inactive)	110	-0.561 (inactive)	-1.3e-05 (inactive)	0.00566 (inactive)	-11.6% (inactive)	-1.88% (inactive)
Cc1cccc(OCC(=O)N2CCC(c3ccccc3)C2)c1 (centres undefined)	380	4.3% (inactive)	-13.6% (inactive)	101	-6.3% (inactive)	115	-0.426 (inactive)	1.1e-05 (inactive)	0.0091 (inactive)	-65.5% (inactive)	-177% (inactive)
COc1cccc(-n2c(C)nc3c(cnn3-c3ccc(C)cc3)c2=O)c1	684	-5% (inactive)	2.3% (inactive)	111	-67.2% (inactive)	118	-0.577 (inactive)	2.9e-06 (inactive)	0.00597 (inactive)	-34.8% (inactive)	-67.9% (inactive)
C=C(C)COc1ccc(-c2nc(N)ncc2Oc2ccccc2OCC)c(O)c1	291	-11% (inactive)	-19.9% (inactive)	111	-17.8% (inactive)	114	-0.655 (inactive)	4.1e-05 (inactive)	0.00507 (inactive)	17.7% (inactive)	-3.29% (inactive)
CCOC(=O)CNC(=O)Cn1cnc2c(nnn2-c2cccc(Cl)c2)c1=O	629	-10% (inactive)	-8.9% (inactive)	140	-41.7% (inactive)	110	-0.477 (inactive)	4.8e-05 (inactive)	0.00553 (inactive)	-3.21% (inactive)	5.01% (inactive)
O=c1c2cn[nH]c2nc(SCc2ccc3c(c2)OCCO3)n1-c1ccccc1	488	15.8% (inactive)	4.8% (inactive)	112	-27.1% (inactive)	107	-0.508 (inactive)	1.3e-05 (inactive)	0.0074 (inactive)	7.97% (inactive)	9.23% (inactive)
Nc1nonc1-c1noc(-c2ccccc2Br)n1	384	-1.6% (inactive)	-6.3% (inactive)	63	-23.9% (inactive)	112	-0.252 (inactive)	-2.2e-05 (inactive)	0.00797 (inactive)	5.89% (inactive)	-26.2% (inactive)
Cc1ccc(-c2nnc(-c3ccc(Br)cc3)o2)o1	454	0.5% (inactive)	-10.6% (inactive)	116	-31.4% (inactive)	102	-0.389 (inactive)	-3e-05 (inactive)	0.00923 (inactive)	-38.9% (inactive)	-108% (inactive)
Cn1c(CCCNC(=O)c2ccccc2)nc2ccccc21	761	-25.8% (inactive)	-0.3% (inactive)	104	-49.3% (inactive)	131	-0.275 (inactive)	-5.3e-05 (inactive)	0.00743 (inactive)	13.2% (inactive)	1.35% (inactive)
